Results on nine molecules are retold here after ChEMBL document CHEMBL1127672, “Synthesis and biological evaluation of 2',3'-dideoxy-L-pyrimidine nucleosides as potential antiviral agents against human immunodeficiency virus (HIV) and hepatitis B virus (HBV)” (J Med Chem, 1994).

The subject of test [1] is CCRF-CEM. Briefly: Concentration of compound required to inhibit the synthesis of mitochondrial DNA (mt DNA) in human CCRF-CEM T-lymphoblastic leukemia cells. In kind it is functional, cell-based. Summed up:
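CEM cells exposed to varying drug concentrations, collected, washed in PBS, lysed in 10 mM Tris-HCl pH 7.0 by freeze-thaw; RNase A (10 μg/mL final) then proteinase K for 1 h; DNA blotted onto nylon after NaI addition and boiling 10 min. IC50 = concentration inhibiting mt DNA synthesis by 50%.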

The subject of test [2] is CCRF-CEM. The test is described as follows: In vitro cytotoxicity against human CCRF-CEM T-lymphoblastic leukemia cells was determined. In kind it is functional, cell-based. The essentials:
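CCRF-CEM suspension cultures in RPMI 1640 plus 10% horse serum, 37 °C, 5% CO2; exponential-phase cells at 2 × 10^4 cells/mL given various concentrations; cell numbers counted after 3 days versus drug-free control; 50% value read from plot of cell number against concentration.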

Test [3] relates to Hepatoma cell line. The test is described as follows: The compound was tested for antiviral activity against Hepatitis B virus in human hepatoma cells. The test is classed as functional. As to conditions: read-out: ED50 (the source's name). The essentials: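 HBV-carrying human hepatoma 2.2.15 cells, six-day-old cultures in MEM with Earle's salts and 10% FBS, given varying drug concentrations for 3 days, medium renewed with same drug for a further 3 days; virions in harvested medium PEG-precipitated, viral DNA measured by Southern analysis against untreated controls; ED50 = 50% inhibition.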

The subject of test [4] is MT2. The test is described as follows: The compound was tested for antiviral activity against HIV-1 in MT-2 cells. The test is classed as functional, Homo sapiens. As to conditions: read-out: ED50 (the source's name). The essentials: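 MT-2 cells (1 × 10^4/well, triplicate) in RPMI 1640 with 10% dialysed FBS infected with HIV-1 HTLV-IIIB at 0.1 TCID50/cell (0.01 for one compound), immediately added to serial drug dilutions; after 5 days, MTT read at A595; % protection versus infected and uninfected no-drug controls; ED50 from log plots.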

Setting [5] is: Homo sapiens, Hepatoma cell line.

A value given as a limit tells only on which side of the number the result lay.

For `Nc1nc(=O)n([C@@H]2CC[C@H](CO)O2)cc1F` (stereo in doubt; form 2), the IC50 (commonly the concentration that gives 50% inhibition) in test [1] (Homo sapiens, CCRF-CEM) is over 100 µM; in test [2] (ccrf-cem), 67 µM. The values for the EC50 in test [3] and in test [4] were 0.01 µM and 0.5 µM, respectively.

With `Nc1ccn([C@H]2CC[C@@H](CO)O2)c(=O)n1` (stereo in doubt; form 1) [ZALCITABINE], the results for the IC50 in test [1] (ccrf-cem) and in test [2] (ccrf-cem) were 0.022 µM and 28 µM, respectively. The EC50 in test [3] is 2.8 µM; in test [4], 1.5 µM.

For the molecule `O=c1ccn(C2CCC(CO)O2)c(=O)[nH]1` (stereo not drawn), the IC50 in test [2] (Homo sapiens, CCRF-CEM) is over 100 µM. In addition, the EC50 is over 100 µM in test [3] (setting [5]) and over 100 µM in test [4] (Homo sapiens, MT2).

As for `Nc1ccn([C@H]2CC[C@@H](CO)O2)c(=O)n1` (stereo in doubt; form 2) [ZALCITABINE], the values for the EC50 in test [3] and in test [4] were 5 µM and over 100 µM, respectively.

`Nc1nc(=O)n([C@H]2CC[C@H](CO)O2)cc1F` showed an IC50 in test [2] (Homo sapiens, CCRF-CEM) of over 100 µM. In addition, the EC50 came to 0.5 µM in test [3] (setting [5]) and 6 µM in test [4] (Homo sapiens, MT2).

For `Nc1ccn([C@H]2CC[C@@H](CO)O2)c(=O)n1` (stereo in doubt; form 3) [ZALCITABINE], the IC50 in test [1] (ccrf-cem) is over 100 µM; in test [2] (ccrf-cem), 70 µM. Also, the EC50 came to 0.01 µM in test [3] and 5 µM in test [4].

In test [2] (ccrf-cem), `Nc1nc(=O)n([C@@H]2CC[C@H](CO)O2)cc1F` (stereo in doubt; form 1) came in with an IC50 of 2 µM. The values for the EC50 in test [3] and in test [4] were 10 µM and 2 µM, respectively.

For `Cc1cn([C@@H]2CC[C@H](CO)O2)c(=O)[nH]c1=O`, the EC50 in test [3] (setting [5]) was over 10 µM; in test [4] (Homo sapiens, MT2), over 100 µM.

In test [2] (Homo sapiens, CCRF-CEM), `O=c1[nH]c(=O)n(C2CCC(CO)O2)cc1F` (stereo not drawn) had an IC50 of over 100 µM. For the same molecule, the EC50 in test [3] (setting [5]) is over 10 µM; in test [4] (Homo sapiens, MT2), over 100 µM.
